Laboratory results: publication PMC6697619 (Cell chemical biology, 2019)
“And” between values parts separate entries of the source, which are not always exact repeats. Equal entries are not always repeated. “Also recorded” adds a separate entry of the source. Where two headings read alike, the source gives them in different places. One block for each compound: values may come before it.

Assays:
[1] = system: HCT-116 colorectal cancer cells; assay: XTT cell viability assay, HCT-116; assay type: cell-based, human; settings: for GI50: read-out: GI50 HCT-116
[2] = system: normal colon cells (CoN, ATCC CRL-1790); assay: XTT cell viability assay, normal colon cells; assay type: cell-based, human; settings: read-out: GI50 normal colon
PTEN = assay: RT-qPCR of PTEN transcript in HCT-116 cells; assay type: cell-based, human
[3] = biological target: Dicer-mediated processing of pre-miR-21 (Homo sapiens, UniProt Q9UPY3); assay: Dicer processing assay; assay type: biochemical; settings: for shift in Tm in the presence of Dicer: vs DMSO only control
Dicer-mediated processing of pre-miR-21, sequence (Q9UPY3 whole entry): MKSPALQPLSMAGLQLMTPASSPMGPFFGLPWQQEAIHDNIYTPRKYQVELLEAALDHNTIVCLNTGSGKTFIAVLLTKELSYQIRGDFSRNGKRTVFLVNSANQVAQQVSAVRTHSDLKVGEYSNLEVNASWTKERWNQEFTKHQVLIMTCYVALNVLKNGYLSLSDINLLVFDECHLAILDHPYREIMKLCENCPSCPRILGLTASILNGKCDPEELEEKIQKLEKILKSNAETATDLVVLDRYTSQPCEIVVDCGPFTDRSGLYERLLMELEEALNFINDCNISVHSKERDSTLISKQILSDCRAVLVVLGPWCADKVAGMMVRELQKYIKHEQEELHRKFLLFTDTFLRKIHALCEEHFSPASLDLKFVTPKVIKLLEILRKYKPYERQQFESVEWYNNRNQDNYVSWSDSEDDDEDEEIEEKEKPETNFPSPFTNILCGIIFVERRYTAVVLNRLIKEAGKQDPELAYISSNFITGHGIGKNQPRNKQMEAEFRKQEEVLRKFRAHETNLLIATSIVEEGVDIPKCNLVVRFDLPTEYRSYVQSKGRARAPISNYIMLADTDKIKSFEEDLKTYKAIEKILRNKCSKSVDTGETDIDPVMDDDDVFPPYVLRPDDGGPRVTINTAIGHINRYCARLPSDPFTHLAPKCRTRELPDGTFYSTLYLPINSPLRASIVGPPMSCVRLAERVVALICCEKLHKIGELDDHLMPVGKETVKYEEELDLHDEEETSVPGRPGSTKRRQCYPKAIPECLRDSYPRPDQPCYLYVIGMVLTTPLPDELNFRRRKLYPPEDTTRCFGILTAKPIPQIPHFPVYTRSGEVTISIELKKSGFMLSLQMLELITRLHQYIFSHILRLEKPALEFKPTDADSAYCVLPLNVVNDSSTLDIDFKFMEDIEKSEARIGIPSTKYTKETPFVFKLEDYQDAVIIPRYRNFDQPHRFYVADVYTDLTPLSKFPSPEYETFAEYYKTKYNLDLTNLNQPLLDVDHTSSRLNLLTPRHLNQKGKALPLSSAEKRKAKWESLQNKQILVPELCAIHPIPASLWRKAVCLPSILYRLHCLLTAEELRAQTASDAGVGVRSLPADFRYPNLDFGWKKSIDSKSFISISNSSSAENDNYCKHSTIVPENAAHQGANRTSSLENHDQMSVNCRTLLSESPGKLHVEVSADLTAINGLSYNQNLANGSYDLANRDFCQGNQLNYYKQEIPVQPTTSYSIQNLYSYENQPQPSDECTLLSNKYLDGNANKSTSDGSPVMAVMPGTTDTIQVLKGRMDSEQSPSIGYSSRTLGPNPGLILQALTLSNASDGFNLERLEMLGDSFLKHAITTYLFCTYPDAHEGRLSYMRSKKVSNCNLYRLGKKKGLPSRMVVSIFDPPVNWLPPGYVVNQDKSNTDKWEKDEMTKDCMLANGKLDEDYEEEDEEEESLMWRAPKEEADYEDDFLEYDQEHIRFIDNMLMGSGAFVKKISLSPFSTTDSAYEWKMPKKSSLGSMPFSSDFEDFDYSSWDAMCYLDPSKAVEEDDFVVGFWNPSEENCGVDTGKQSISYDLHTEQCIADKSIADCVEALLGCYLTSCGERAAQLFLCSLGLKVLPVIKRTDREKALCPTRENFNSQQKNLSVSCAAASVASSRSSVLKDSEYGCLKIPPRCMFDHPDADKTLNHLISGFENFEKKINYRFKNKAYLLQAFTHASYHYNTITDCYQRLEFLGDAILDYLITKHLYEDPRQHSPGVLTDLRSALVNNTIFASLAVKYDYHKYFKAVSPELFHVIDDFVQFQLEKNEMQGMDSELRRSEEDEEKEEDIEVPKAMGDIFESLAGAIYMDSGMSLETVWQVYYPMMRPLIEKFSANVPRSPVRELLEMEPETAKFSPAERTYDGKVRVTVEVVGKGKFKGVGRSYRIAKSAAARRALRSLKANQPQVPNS

HIV TAR = assay: DSF specificity screen, HIV TAR; assay type: binding; settings: 5 μM compound, up to 5-fold molar excess
Method in brief: (§1)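 Thermal melt by DSF with SYBR Green: each RNA was exposed to 5 μM test compound and its Tm was determined. Melts were run continuously up to 99°C at 0.09°C/s, with 5 acquisitions per °C and 0.75 s integration. Tm was taken as the half-denatured temperature from a 4PL sigmoidal fit of fluorescence against temperature.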

miR-21 = assay: RT-qPCR of miR-21 expression in HCT-116 cells; assay type: cell-based, human; settings: 50 nM, within 2 hours post-treatment
Method in brief: (§2)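 HCT-116 cells at 50–60% confluence were given 50 nM test compound, and RNA was extracted at time points from 0 to 24 h. miRNAs were quantified by RT-qPCR with LNA primers: 95°C 10 min, then 45 cycles of 95°C 10 s, 60°C 1 min and 95°C 10 s. U6 snRNA served as reference and UniSp6 as spike-in control; run in triplicate.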

pre-miR-638 = assay: DSF specificity screen, pre-miR-638; assay type: binding; settings: 5 μM compound, up to 5-fold molar excess
Method in brief: as §1

[4] = system: miRs -1246, -203a-3p, -200b-3p, -361; assay: RT-qPCR of other miRs in HCT-116 cells; assay type: cell-based, human; settings: 50 nM, 0-24 h
Method in brief: as §2

PDCD4 = assay: RT-qPCR of PDCD4 transcript in HCT-116 cells; assay type: cell-based, human
pre-miR-21 [5] = assay: Differential scanning calorimetry; assay type: binding; settings: 30 μM pre-miR-21, 300 μM bPGN
Method in brief: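 Pre-miR-21 (30 μM), with or without 300 μM test compound, in 0.25 mM Tris-HCl pH 7.5, 0.25 mM NaCl and 1.5% DMSO, degassed. The cell was pressurised to 30 psi and run through 8 alternating up/down scans at 60°C/hr with a 16 s filter. The first up scan was subtracted, the baseline corrected, and the data fitted to a non-2-state unfolding model to give Tm and enthalpy for each transition.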

pre-miR-21 [6] = assay: RT-qPCR of pre-miR-21 expression in HCT-116 cells; assay type: cell-based, human; settings: 50 nM, up to 24 hours post-treatment
tRNA (Lys,3) = assay: DSF specificity screen, tRNA; assay type: binding; settings: 5 μM compound, up to 5-fold molar excess
Method in brief: as §1

Pdcd4 and PTEN = assay: Western blot of Pdcd4 and PTEN protein in HCT-116 cells; assay type: cell-based, human; settings: 50 nM, within 24 hours post-treatment
Method in brief: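 HCT-116 cells treated with 50 nM test compound were harvested at 0–36 h. Lysates were TCA/acetone precipitated, redissolved in 8 M urea, and 20 μg protein per lane was separated on 4–12% Bis-Tris gels, then dry-transferred to PVDF. Blots were probed with mouse anti-PDCD4 or anti-PTEN plus rabbit anti-GAPDH (internal control) and detected with IR-dye secondaries.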

pre-miR-21 [7] = assay: Fluorescence displacement assay; assay type: binding; settings: data not shown
pre-miR-21 [8] = assay: Differential scanning fluorimetry; assay type: binding; settings: titration up to 20-25 μM
[9] = XTT, ATCC CRL-1790, 24 hours post-treatment

Compound: 1,5-bis[3-(2-hydroxyethylamino)propylamino]anthracene-9,10-dione hydrochloride [Compound 6]
GI50 HCT-116 in words ([1]; XTT, 24 hours post-treatment): high nanomolar | GI50 ([1]; XTT, 24 hours post-treatment): 3200 ± 600 nM | GI50 [2, 9]: 1100 ± 800 nM

Compound: CCCC[C@H]1CCCCCCc2[nH]c(/C=C3\N=CC(c4ccc[nH]4)=C3OC)cc21 [Compound 1, butylcycloheptyl prodiginine]
PTEN transcript upregulation (PTEN; by 8 hours post-treatment): 2 fold | PTEN transcript upregulation (PTEN; by 36 hours post-treatment): 2 – 4 fold | shift in Tm in the presence of Dicer ([3]; 50 μM compound, DSF): −2.8 °C | shift in Tm in the presence of Dicer ([3]; 100 μM compound, DSF): −0.6 °C | inhibition of Dicer processing of pre-miR-21, gel shift ([3]; 50 and 100 μM, 10U Dicer per 10 μM pre-miR-21): dose dependent inhibition of Dicer processing | Tm of pre-miR-21 under Dicer reaction conditions ([3]; in the presence of 10 μM compound, DSF): 62.2 °C | reduction of cell number ([1]; 0.05 μM, 24-hours post-treatment): 55% | cell death ([1]; concentration > 0.5 μM, 24 h): complete cell death | GI50 ([1]; XTT, 24 hours post-treatment): 35 ± 3 nM | IC50 ([1]; read-out: cellular growth inhibitory activity, HCT-116, as restated in text): 35 nM and ~35 nM | Tm change of HIV TAR (HIV TAR): did not significantly change the Tm | GI50 [2, 9]: ≥ 10000 nM | reduction of miR-21 levels (miR-21): ~ 80% | Tm change of pre-miR-638 (pre-miR-638): did not significantly change the Tm; also recorded: no Tm shift was observed | reduction of expression level of the other tested miRs [4]: ≤ 30% | PDCD4 transcript upregulation (PDCD4; by 8 hours post-treatment): 2 fold | PDCD4 transcript upregulation (PDCD4; by 36 hours post-treatment): 2 – 4 fold | DSC thermal transition Tm1 of pre-miR-21 in the presence of compound (pre-miR-21 [5]): 42.3 °C | DSC thermal transition Tm2 of pre-miR-21 in the presence of compound (pre-miR-21 [5]): 68.0 °C | pre-miR-21 expression level (pre-miR-21 [6]): did not significantly change | Tm change of tRNA (Lys,3) (tRNA (Lys,3)): did not significantly change the Tm | Pdcd4 and PTEN protein levels (Pdcd4 and PTEN): time dependent increase

Compound: CCCCCC1=C/C(=C/c2[nH]c(-c3ccc[nH]3)cc2OC)N=C1C [Compound 3, prodigiosin, reference compound]
GI50 ([1]; Homo sapiens, HCT-116, 24 h): 240 ± 40 nM | GI50 ([2]; Homo sapiens, 24 h): ≥ 10000 nM

Compound: CC[C@@]1(O)C[C@H](O[C@H]2C[C@H](N(C)C)[C@H](O)[C@H](C)O2)c2c(cc3c(c2O)C(=O)c2c(O)cccc2C3=O)[C@H]1C(=O)OC [Compound 4, aklavin]
GI50 HCT-116 in words ([1]; XTT, 24 hours post-treatment): high nanomolar | GI50 ([1]; XTT, 24 hours post-treatment): 570 ± 60 nM | GI50 [2, 9]: 1700 ± 400 nM

Compound: O=c1[nH]cc(F)c(=O)[nH]1 [Compound 10, 5-fluorouracil, reference compound]
GI50 ([1]; Homo sapiens, HCT-116, 24 h): 720 ± 20 nM | GI50 ([2]; Homo sapiens, 24 h): 2000 ± 200 nM

More lines, main results first:

GI50 ([1]; Homo sapiens, HCT-116, 24 h): 100 ± 10 nM
Compound: COC1=CC(c2cc3ccccc3[nH]2)=N/C1=C\c1[nH]c(C)cc1C [Compound 2, obatoclax, reference compound]
GI50 ([2]; Homo sapiens, 24 h): ≥ 10000 nM

GI50 ([1]; Homo sapiens, HCT-116, 24 h): 3500 ± 500 nM | GI50 HCT-116 in words ([1]; XTT, 24 hours post-treatment): high nanomolar
Compound: COc1cc2c3c4c1Oc1cc5c(cc1O4)[C@@H](Cc1ccc(O)c(c1)Oc1ccc(cc1)C[C@@H]3N(C)CC2)N(C)CC5 [Compound 5, trigilletine]
GI50 ([2]; Homo sapiens, 24 h): 1000 ± 200 nM

GI50 ([1]; XTT, 24 hours post-treatment): ≥ 10000 nM
Compound: CN1CCCC2C(c3ccccc3)C(C3=NCCCC3)C(c3ccccc3)CC21 (stereo not drawn) [Compound 7, Lobinaline]
GI50 [2, 9]: > 10000 nM

GI50 ([1]; XTT, 24 hours post-treatment): ≥ 10000 nM
Compound: C[C@@H](N)C(=O)N[C@H]1CO[C@H](O)[C@H](N)[C@H]1O [Compound 8, prumycin]
GI50 [2, 9]: 5100 ± 100 nM

GI50 ([1]; XTT, 24 hours post-treatment): ≥ 10000 nM
Compound: COc1cc2c3c(cc4ccccc4c3c1OC)N(C)CC2 [Compound 9, dehydronuciferin]
GI50 [2, 9]: > 10000 nM

apparent binding affinity (Kd app) (pre-miR-21 [7]): did not show apparent binding affinity
Compound: CC1(C)CCC(c2ccc(Cl)cc2)=C(CN2CCN(c3ccc(C(=O)NS(=O)(=O)c4ccc(N[C@H](CCN5CCOCC5)CSc5ccccc5)c(S(=O)(=O)C(F)(F)F)c4)cc3)CC2)C1 [Navitoclax]
interaction with pre-miR-21 in DSF (pre-miR-21 [8]): no significant interaction
